In brackets after ≈: the same amount, converted by molar mass. Activity calls are given as the source filed them. The calls are words filed in the database; no cut-off is given here.
Tests used:
[1] = biological target: Gamma-secretase (Homo sapiens) (UniProt Q96BI3+Q9NZ42+Q8WW43+P49768+Q92542+P49810); experiment: Modulation of gamma secretase in human SH-SY5Y cells overexpressing wild type APP751 assessed as effect on total amyloid beta level by meso scale discovery; assay type: cell-based
Procedure, shortened: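 SHSY5Y cells stably overexpressing wild-type human APP751 treated with the compound over a concentration range. Aβ38, Aβ40, Aβ42 and total Aβ in the medium measured by MSD triplex immunoassay (4G8 detection, 2 h at room temperature). Concentrations back-fitted from standard curves.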

Cytochrome P450 2C9 = Cytochrome P450 2C9 (Homo sapiens, UniProt P11712); experiment: Inhibition of recombinant CYP2C9 (unknown origin) by fluorescence-based assay; assay type: ADME
Cytochrome P450 2C9, sequence (P11712 whole entry, canonical isoform): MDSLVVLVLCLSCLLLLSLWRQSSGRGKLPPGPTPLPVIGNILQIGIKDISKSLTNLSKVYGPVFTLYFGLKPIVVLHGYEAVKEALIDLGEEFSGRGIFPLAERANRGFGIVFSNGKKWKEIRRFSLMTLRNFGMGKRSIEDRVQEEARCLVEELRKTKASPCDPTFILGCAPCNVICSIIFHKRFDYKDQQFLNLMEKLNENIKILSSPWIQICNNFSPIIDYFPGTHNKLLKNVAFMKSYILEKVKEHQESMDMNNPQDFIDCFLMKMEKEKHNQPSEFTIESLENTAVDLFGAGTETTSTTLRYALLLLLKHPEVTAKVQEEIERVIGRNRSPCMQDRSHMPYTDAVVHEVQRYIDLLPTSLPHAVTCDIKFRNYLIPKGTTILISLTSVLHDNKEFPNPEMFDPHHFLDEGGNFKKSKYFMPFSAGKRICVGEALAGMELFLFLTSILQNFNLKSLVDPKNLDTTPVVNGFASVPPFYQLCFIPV
Procedure, shortened: (§1)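 Recombinant CYP isoforms (five tested) screened for inhibition in fluorescence-based assays; IC50 in μM.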

[2] = AUClast in CD-1 mouse at 5 mg/kg, po administered as single dose measured up to 24 hrs; assay type: ADME, organism-based; design: route oral, dose 5 mg/kg, time <=24; details: in vivo
Procedure, shortened: (§2)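 Male CD-1 mice, 6–8 weeks old, single dose by tail vein (1 mg/kg, 3% NMP/45% PEG300/12% ethanol/40% water) or oral gavage (5 mg/kg, 5% NMP/95% PEG300). Retro-orbital plasma sampled 0.083 (iv only) to 24 h, n=3/timepoint, and analysed by HPLC/MS/MS. Non-compartmental analysis. Half-life taken from the terminal phase using ≥3 non-zero points after Tmax.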

[3] = Ratio of drug concentration in CD-1 mouse brain to plasma at 1 mg/kg, iv measured after 1 hr
[4] = Oral bioavailability in CD-1 mouse at 5 mg/kg administered as single dose measured up to 24 hrs; assay type: ADME, organism-based; details: in vivo
Procedure, shortened: (§3)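 CD-1 mouse PK after single iv (1 mg/kg) and oral gavage (5 mg/kg) dosing, with plasma sampled to 24 h (n=3/timepoint) and measured by HPLC/MS/MS. F(%) = (AUC0-inf po × Dose iv)/(AUC0-inf iv × Dose po) × 100.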

Gamma-secretase [5] = experiment: Modulation of gamma secretase in human SH-SY5Y cells overexpressing wild type APP751 assessed as effect on amyloid beta40 level by meso scale discovery; assay type: cell-based
[6] = Volume of distribution at steady state in CD-1 mouse at 1 mg/kg, iv administered as single dose measured up to 24 hrs; assay type: ADME, organism-based; details: in vivo
Procedure, shortened: (§4)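 Male CD-1 mice, 6–8 weeks old, single tail-vein dose in 3% NMP/45% PEG300/12% ethanol/40% sterile water. Retro-orbital plasma (K3EDTA) taken at 0.083, 0.25, 0.5, 1, 2, 4, 8 and 24 h, n=3/timepoint, analysed by HPLC/MS/MS. Non-compartmental analysis (Model 201, uniform weighting); Tmax read directly from the data.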

Gamma-secretase [7] = experiment: Modulation of gamma secretase in human SH-SY5Y cells overexpressing wild type APP751 assessed as inhibition of amyloid beta (35 to 42 residues) formation incubated for overnight by ELISA; assay type: cell-based
Procedure, shortened: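 SHSY5Y-APP751 cells plated at 75K/well and incubated overnight at 37 °C, then treated 24 h over 10 concentrations ([…]–10 μM, 1:3.16 steps, in duplicate). Medium Aβ42 measured by sandwich ELISA (Aβ35–42 capture, AP-conjugated Aβ1–12 detection, CDP-Star luminescence) against an Aβ42 standard curve.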

[8] = Protein binding in plasma (unknown origin); assay type: ADME, cell-free
[9] = Metabolic stability in human liver microsomes assessed as parent compound remaining at 1 uM incubated for 30 mins; assay type: ADME, Microsome; details: microsomes, 0.5 h, 1 µM
Procedure, shortened: (§5)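 Test compound at 1 μM incubated 30 min with human, rat or mouse liver microsomes (1 mg/mL); parent remaining expressed as %.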

[10] = AUC infinity in CD-1 mouse at 1 mg/kg, iv administered as single dose measured up to 24 hrs; assay type: ADME, organism-based; design: route intravenous, dose 1 mg/kg, time <=24; details: in vivo; procedure, shortened: as §2
[11] = Metabolic stability in mouse liver microsomes assessed as parent compound remaining at 1 uM incubated for 30 mins; assay type: ADME, Microsome; details: 0.5 h; procedure, shortened: as §5
[12] = Cmax in CD-1 mouse at 5 mg/kg, po administered as single dose measured up to 24 hrs; assay type: ADME, organism-based; design: route oral, dose 5 mg/kg, time <=24; details: in vivo; procedure, shortened: as §2
[13] = AUClast in CD-1 mouse at 1 mg/kg, iv administered as single dose measured up to 24 hrs; assay type: ADME, organism-based; design: route intravenous, dose 1 mg/kg, time <=24; details: in vivo; procedure, shortened: as §2
Gamma-secretase [14] = experiment: Inhibition of gamma secretase in human H4 cells overexpressing APP751 transfected with Myc-tagged Notch at 1 to 10 uM incubated for 24 hrs in presence of NICD by Western blot analysis; details: h4, 24 h
Cytochrome P450 1A2 = biological target: T1, Cytochrome P450 1A2 (Homo sapiens, UniProt P05177); experiment: Inhibition of recombinant CYP1A2 (unknown origin) by fluorescence-based assay; assay type: ADME; procedure, shortened: as §1
T1 sequence (P05177 whole entry): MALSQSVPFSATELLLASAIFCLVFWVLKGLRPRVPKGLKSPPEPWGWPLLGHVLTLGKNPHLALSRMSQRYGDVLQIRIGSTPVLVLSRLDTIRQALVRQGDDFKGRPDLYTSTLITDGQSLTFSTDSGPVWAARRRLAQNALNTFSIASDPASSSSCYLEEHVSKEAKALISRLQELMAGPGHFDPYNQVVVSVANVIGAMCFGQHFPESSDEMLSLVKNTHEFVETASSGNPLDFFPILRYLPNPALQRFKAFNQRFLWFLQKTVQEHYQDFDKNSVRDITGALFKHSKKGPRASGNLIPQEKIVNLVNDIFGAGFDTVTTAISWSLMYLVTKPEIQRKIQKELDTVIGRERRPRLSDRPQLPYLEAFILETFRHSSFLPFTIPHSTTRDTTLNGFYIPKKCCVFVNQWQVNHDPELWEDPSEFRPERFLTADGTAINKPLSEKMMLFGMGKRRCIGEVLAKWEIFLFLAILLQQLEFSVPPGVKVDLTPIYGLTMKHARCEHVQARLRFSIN

Gamma-secretase [15] = experiment: Modulation of gamma secretase in human SH-SY5Y cells overexpressing wild type APP751 assessed as effect on amyloid beta38 level by meso scale discovery; assay type: cell-based
[16] = Ratio of drug concentration in CD-1 mouse brain to plasma at 5 mg/kg, po measured after 1 hr; assay type: ADME, organism-based
Procedure, shortened: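 Male CD-1 mice dosed once iv (1 mg/kg) or by oral gavage (5 mg/kg). Brain and plasma collected 1 h post dose (n=3/timepoint). Drug levels by HPLC/MS/MS; brain/plasma ratio calculated from these levels.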

Cytochrome P450 3A4 = Cytochrome P450 3A4 (Homo sapiens, UniProt P08684); experiment: Inhibition of recombinant CYP3A4 (unknown origin) by fluorescence-based assay; assay type: ADME
Cytochrome P450 3A4, sequence (P08684 whole entry): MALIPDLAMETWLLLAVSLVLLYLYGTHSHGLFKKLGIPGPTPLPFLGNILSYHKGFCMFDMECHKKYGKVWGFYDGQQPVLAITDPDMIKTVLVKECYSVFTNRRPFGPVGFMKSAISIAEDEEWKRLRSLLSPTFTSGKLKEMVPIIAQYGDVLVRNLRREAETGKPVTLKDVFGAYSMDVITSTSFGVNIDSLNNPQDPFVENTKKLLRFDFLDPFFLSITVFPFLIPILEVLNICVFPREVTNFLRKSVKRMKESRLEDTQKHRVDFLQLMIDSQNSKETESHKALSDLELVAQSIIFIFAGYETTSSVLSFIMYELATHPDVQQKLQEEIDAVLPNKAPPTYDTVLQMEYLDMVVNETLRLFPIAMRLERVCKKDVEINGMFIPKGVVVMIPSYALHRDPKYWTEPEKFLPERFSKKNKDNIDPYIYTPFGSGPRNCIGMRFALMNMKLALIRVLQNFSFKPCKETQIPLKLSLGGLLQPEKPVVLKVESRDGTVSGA

[17] = Half life in CD-1 mouse at 1 mg/kg, iv administered as single dose measured up to 24 hrs; assay type: ADME, organism-based; details: mouse, in vivo, 1 mg/kg, 24 h; procedure, shortened: as §2
Gamma-secretase [18] = experiment: Modulation of gamma secretase in human SH-SY5Y cells overexpressing wild type APP751 assessed as effect on amyloid beta42 level by meso scale discovery; assay type: cell-based
[19] = Cmax in CD-1 mouse at 1 mg/kg, iv administered as single dose measured up to 24 hrs; assay type: ADME, organism-based; design: route intravenous, dose 1 mg/kg, time <=24; details: in vivo; procedure, shortened: as §2
[20] = Bioavailability in CD-1 mouse at 1 mg/kg, iv administered as single dose measured up to 24 hrs; assay type: ADME, organism-based; details: in vivo; procedure, shortened: as §3
[21] = biological target: Voltage-gated inwardly rectifying potassium channel KCNH2 (Homo sapiens, UniProt Q12809); experiment: Inhibition of human ERG expressed in HEK293 cells by patch clamp assay; assay type: cell-based
Voltage-gated inwardly rectifying potassium channel KCNH2, sequence (Q12809 whole entry): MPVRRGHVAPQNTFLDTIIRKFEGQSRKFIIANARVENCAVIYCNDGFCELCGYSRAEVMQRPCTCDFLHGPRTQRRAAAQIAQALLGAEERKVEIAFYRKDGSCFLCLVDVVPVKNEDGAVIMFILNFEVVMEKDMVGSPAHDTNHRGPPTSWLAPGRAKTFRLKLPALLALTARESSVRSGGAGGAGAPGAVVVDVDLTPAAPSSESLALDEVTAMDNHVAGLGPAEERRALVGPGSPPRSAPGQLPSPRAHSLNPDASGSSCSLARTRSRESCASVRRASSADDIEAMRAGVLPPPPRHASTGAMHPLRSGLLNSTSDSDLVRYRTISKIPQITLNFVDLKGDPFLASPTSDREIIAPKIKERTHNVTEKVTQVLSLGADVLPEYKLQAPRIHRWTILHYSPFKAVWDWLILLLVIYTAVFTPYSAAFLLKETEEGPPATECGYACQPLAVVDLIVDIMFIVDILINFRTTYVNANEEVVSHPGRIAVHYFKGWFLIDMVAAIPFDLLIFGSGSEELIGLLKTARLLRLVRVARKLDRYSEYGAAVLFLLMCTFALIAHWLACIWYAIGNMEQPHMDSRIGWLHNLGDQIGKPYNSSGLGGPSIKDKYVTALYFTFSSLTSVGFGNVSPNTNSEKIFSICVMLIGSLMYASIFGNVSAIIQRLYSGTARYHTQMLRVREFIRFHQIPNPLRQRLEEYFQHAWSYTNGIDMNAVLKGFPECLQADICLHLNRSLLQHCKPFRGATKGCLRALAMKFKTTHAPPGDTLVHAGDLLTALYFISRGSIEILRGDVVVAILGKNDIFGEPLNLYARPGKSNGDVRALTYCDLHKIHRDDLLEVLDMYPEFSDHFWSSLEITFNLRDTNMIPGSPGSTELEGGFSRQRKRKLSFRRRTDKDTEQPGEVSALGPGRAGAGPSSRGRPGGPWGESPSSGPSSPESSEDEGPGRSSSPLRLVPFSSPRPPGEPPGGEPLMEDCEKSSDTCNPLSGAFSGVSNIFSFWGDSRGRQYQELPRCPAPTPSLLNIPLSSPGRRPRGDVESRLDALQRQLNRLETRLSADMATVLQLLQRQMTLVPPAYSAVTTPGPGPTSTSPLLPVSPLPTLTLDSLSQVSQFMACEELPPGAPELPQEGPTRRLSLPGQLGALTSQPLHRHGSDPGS

Cytochrome P450 2C19 = Cytochrome P450 2C19 (Homo sapiens, UniProt P33261); experiment: Inhibition of recombinant CYP2C19 (unknown origin) by fluorescence-based assay; assay type: ADME; procedure, shortened: as §1
Cytochrome P450 2C19, sequence (P33261 whole entry): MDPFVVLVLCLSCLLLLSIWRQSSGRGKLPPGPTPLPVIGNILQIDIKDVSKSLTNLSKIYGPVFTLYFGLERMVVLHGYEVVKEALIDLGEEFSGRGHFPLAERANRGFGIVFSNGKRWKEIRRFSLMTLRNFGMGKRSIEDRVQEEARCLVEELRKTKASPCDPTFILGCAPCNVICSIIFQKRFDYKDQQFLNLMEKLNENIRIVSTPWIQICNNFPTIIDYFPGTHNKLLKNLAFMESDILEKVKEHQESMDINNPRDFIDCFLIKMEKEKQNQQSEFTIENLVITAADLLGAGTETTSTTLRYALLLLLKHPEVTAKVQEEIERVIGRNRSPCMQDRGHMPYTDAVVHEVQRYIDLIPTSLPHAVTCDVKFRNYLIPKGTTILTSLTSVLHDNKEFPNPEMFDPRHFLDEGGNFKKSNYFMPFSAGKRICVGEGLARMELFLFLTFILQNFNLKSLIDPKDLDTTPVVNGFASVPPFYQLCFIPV

Cytochrome P450 2D6 = Cytochrome P450 2D6 (Homo sapiens, UniProt P10635); experiment: Inhibition of recombinant CYP2D6 (unknown origin) by fluorescence-based assay; assay type: ADME; procedure, shortened: as §1
Cytochrome P450 2D6, sequence (P10635 whole entry): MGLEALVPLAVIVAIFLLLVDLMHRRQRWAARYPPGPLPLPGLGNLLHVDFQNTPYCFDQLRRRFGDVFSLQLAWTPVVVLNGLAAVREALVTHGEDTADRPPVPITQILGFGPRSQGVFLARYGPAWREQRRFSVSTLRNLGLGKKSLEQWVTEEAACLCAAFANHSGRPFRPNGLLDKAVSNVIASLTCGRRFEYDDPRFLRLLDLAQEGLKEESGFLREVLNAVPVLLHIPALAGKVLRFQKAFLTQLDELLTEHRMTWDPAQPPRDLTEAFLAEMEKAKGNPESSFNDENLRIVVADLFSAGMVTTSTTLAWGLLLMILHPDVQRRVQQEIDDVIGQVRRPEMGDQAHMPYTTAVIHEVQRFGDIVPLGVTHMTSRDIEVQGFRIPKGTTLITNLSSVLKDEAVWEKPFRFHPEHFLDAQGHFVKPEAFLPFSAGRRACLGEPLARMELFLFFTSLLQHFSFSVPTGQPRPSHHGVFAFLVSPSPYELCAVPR

[22] = Metabolic stability in rat liver microsomes assessed as parent compound remaining at 1 uM incubated for 30 mins; assay type: ADME, Microsome; details: 0.5 h; procedure, shortened: as §5
[23] = Tmax in CD-1 mouse at 1 mg/kg, iv administered as single dose measured up to 24 hrs; assay type: ADME, organism-based; details: in vivo; procedure, shortened: as §4
[24] = Kinetic aqueous solubility of the compound in pH 7.4 PBS buffer by UV/Visible absorbance analysis; assay type: physicochemical; details: read-out: Kinetic_solubility
Procedure, shortened: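 Kinetic solubility determined in PBS at pH 7.4 by UV/Vis absorbance, reported in μM.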

[25] = AUC infinity in CD-1 mouse at 5 mg/kg, po administered as single dose measured up to 24 hrs; assay type: ADME, organism-based; design: route oral, dose 5 mg/kg, time <=24; details: in vivo; procedure, shortened: as §2
[26] = Tmax in CD-1 mouse at 5 mg/kg, po administered as single dose measured up to 24 hrs; assay type: ADME, organism-based; details: in vivo
Procedure, shortened: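 Male CD-1 mice, 6–8 weeks old, single oral gavage dose in 5% NMP/95% PEG300. Plasma (K3EDTA, retro-orbital, under isoflurane) taken at 0.25, 0.5, 1, 2, 4, 8 and 24 h, n=3/timepoint, analysed by HPLC/MS/MS. Non-compartmental extravascular analysis (Model 200); Tmax taken directly from the data.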

CCn1nc2c(c1Nc1nc(-c3ccc(-n4cnc(C)c4)c(OC)n3)cs1)CCCC2
Activity [1]: inactive
IC50 (Cytochrome P450 2C9): 9 µM
AUClast [2]: 1089 ng·h/mL
BPR [3]: 0.4
F [4]: 53.7%
IC50 (Gamma-secretase [5]): 0.104 µM
Vdss [6]: 1.413 L/kg
IC50 (Gamma-secretase [7]): 0.06 µM
PPB [8]: 99.6%
Stabilty [9]: 36%
AUC [10]: 463 ng·h/mL
Stabilty [11]: 64%
Cmax [12]: 705 ng/mL
AUClast [13]: 443 ng·h/mL
inhibition (INH) (Gamma-secretase [14]): Not Active
IC50 (Cytochrome P450 1A2): > 100 µM
EC50 (Gamma-secretase [15]): 0.305 µM
BPR [16]: 0.4
IC50 (Cytochrome P450 3A4): 3.7 µM
t1/2 [17]: 30 min
IC50 (Gamma-secretase [18]): 0.058 µM
Cmax [19]: 824 ng/mL
F [20]: 100%
IC50 [21]: 8.6 µM
IC50 (Cytochrome P450 2C19): 5.9 µM
IC50 (Cytochrome P450 2D6): > 100 µM
Stabilty [22]: 71%
Tmax [23]: 4.98 min
solubility kinetic [24]: 4.5 µM (≈ 1.96 µg/mL)
AUC [25]: 1243 ng·h/mL
Tmax [26]: 15 min

— ChEMBL document CHEMBL4699542, “Design and synthesis of novel methoxypyridine-derived gamma-secretase modulators” (Bioorg Med Chem, 2020)
